Our source for the IC50 values is ChEMBL document CHEMBL2429843 (J Med Chem, 2013).

One may read the IC50 as the concentration at which inhibition is half-maximal.

A short description of one experiment: Inhibition of Escherichia coli TrmD using S-[methyl-3H] adenosyl-L-methionine as substrate assessed as leucine-tRNA methylation after 1 hr by scintillation proximity assay. The method in brief: (§1)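 Radiometric SPA: TrmD in 50 mM HEPES pH 7.5 with 5 mM MgCl2 (E. coli and K. pneumoniae 10 nM, S. aureus 10 nM, P. aeruginosa 5 nM, H. influenzae 4 nM in enzyme reagent), mixed 1:1 with a reagent of 0.05 μM [3H]SAM, 2 μM unlabelled SAM and 2 μM synthetic E. coli leucine-tRNA. Compounds are 2-fold serial DMSO dilutions. Incubation is 1 h at room temperature.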
On the technique in general: In a scintillation proximity assay essentially only radioactivity close to the scintillant gives light.
`O=C(NCc1ccc(CO)cc1)c1csc2nc[nH]c(=O)c12`: the IC50 is 5.9 µM.

With `Oc1ncnc2scc(-c3ccccc3)c12`, the IC50 is 17 µM.

Consider `C[C@H](NC(=O)c1csc2nc[nH]c(=O)c12)c1ccccc1`, for which the IC50 was above 200 µM.

On to `C[C@@H](NC(=O)c1csc2nc[nH]c(=O)c12)c1ccccc1`, for which the IC50 came out at 123 µM.

`NCC1CCC(CNC(=O)c2csc3nc[nH]c(=O)c23)CC1` (stereo unspecified): the IC50 turned out to be 4.9 µM.

On to `Cc1ccc(-c2csc3ncnc(O)c23)cc1`, for which the IC50 was determined as 6.9 µM.

Regarding `CN(Cc1ccccc1)C(=O)c1csc2nc[nH]c(=O)c12`, the IC50 is above 200 µM.

With `O=c1[nH]cnc2scc(C3CCCC3)c12`, the IC50 came out at 52 µM.

In the case of `O=c1[nH]cnc2scc(C3CCNC3)c12` (stereo unspecified), the IC50 was above 200 µM.

Turning to `O=C(NCc1cccnc1)c1csc2nc[nH]c(=O)c12`, the IC50 came to 11 µM.

Consider `O=C1CN(Cc2ccc(CNC(=O)c3csc4nc[nH]c(=O)c34)cc2)CCN1`, for which the IC50 was 2.8 µM.

For `O=c1[nH]cnc2[nH]nc(-c3ccccc3)c12`, the half-maximal inhibitory concentration (IC50) is above 200 µM.

For the compound `CCCNCc1ccc(CNC(=O)c2csc3nc[nH]c(=O)c23)cc1`, the IC50 was found to be 1 µM.

Consider `COCCNCc1ccc(CNC(=O)c2csc3nc[nH]c(=O)c23)cc1`, for which the IC50 came to 1.3 µM.

Regarding `CN(C)Cc1ccc(CNC(=O)c2csc3nc[nH]c(=O)c23)cc1`, the IC50 is 1.8 µM.

Regarding `O=C(NCc1ccc(CN2CCN(CCO)CC2)cc1)c1csc2nc[nH]c(=O)c12`, the IC50 stood at 0.47 µM.

Consider `O=C(NCc1ccncc1)c1csc2nc[nH]c(=O)c12`, for which the IC50 was found to be 19 µM.

As to `O=C(NCc1ccccn1)c1csc2nc[nH]c(=O)c12`, the IC50 was determined as 139 µM.

For `CC(=O)N1CCC(c2csc3nc[nH]c(=O)c23)C1` (stereo unspecified), the IC50 was above 200 µM.

`NC(=O)c1ccc(CNC(=O)c2csc3nc[nH]c(=O)c23)cc1`: the half-inhibitory concentration (IC50) was determined as 4.7 µM.

On to `Cn1cc(-c2csc3nc[nH]c(=O)c23)cn1`, for which the IC50 turned out to be 2.1 µM.

`O=c1[nH]cnc2sccc12`: the IC50 worked out at 120 µM.

As for `O=C(NCc1ccc(-c2ccccc2)cc1)c1csc2nc[nH]c(=O)c12`, the IC50 was 33 µM.

A short description of another experiment: Inhibition of Haemophilus influenzae TrmD using S-[methyl-3H] adenosyl-L-methionine as substrate assessed as leucine-tRNA methylation after 1 hr by scintillation proximity assay. The method in brief:
as §1
As to `O=C(NCc1ccc(CO)cc1)c1csc2nc[nH]c(=O)c12`, the IC50 was 10 µM.

For `Oc1ncnc2scc(-c3ccccc3)c12`, the IC50 was 4.7 µM.

In the case of `C[C@H](NC(=O)c1csc2nc[nH]c(=O)c12)c1ccccc1`, the IC50 is above 200 µM.

On to `C[C@@H](NC(=O)c1csc2nc[nH]c(=O)c12)c1ccccc1`, for which the IC50 was 49 µM.

Take `NCC1CCC(CNC(=O)c2csc3nc[nH]c(=O)c23)CC1` (stereo unspecified): the IC50 is 1.8 µM.

On to `Cc1ccc(-c2csc3ncnc(O)c23)cc1`, for which the half-inhibitory concentration (IC50) was 1.7 µM.

As to `CN(Cc1ccccc1)C(=O)c1csc2nc[nH]c(=O)c12`, the IC50 was above 200 µM.

In the case of `O=c1[nH]cnc2scc(C3CCCC3)c12`, the IC50 amounted to 16 µM.

`O=c1[nH]cnc2scc(C3CCNC3)c12` (stereo unspecified): the IC50 was above 200 µM.

On to `O=C(NCc1cccnc1)c1csc2nc[nH]c(=O)c12`, for which the IC50 was 3.6 µM.

For `O=C1CN(Cc2ccc(CNC(=O)c3csc4nc[nH]c(=O)c34)cc2)CCN1`, the half-inhibitory concentration (IC50) amounted to 9.3 µM.

Consider `O=c1[nH]cnc2[nH]nc(-c3ccccc3)c12`, for which the IC50 was 30 µM.

Turning to `CCCNCc1ccc(CNC(=O)c2csc3nc[nH]c(=O)c23)cc1`, the IC50 stood at 1 µM.

Take `COCCNCc1ccc(CNC(=O)c2csc3nc[nH]c(=O)c23)cc1`: the IC50 turned out to be 1.7 µM.

With `CN(C)Cc1ccc(CNC(=O)c2csc3nc[nH]c(=O)c23)cc1`, the IC50 came out at 1.2 µM.

As to `O=C(NCc1ccc(CN2CCN(CCO)CC2)cc1)c1csc2nc[nH]c(=O)c12`, the IC50 is 1.6 µM.

On to `O=C(NCc1ccncc1)c1csc2nc[nH]c(=O)c12`, for which the IC50 is 8.2 µM.

With `O=C(NCc1ccccn1)c1csc2nc[nH]c(=O)c12`, the 50% inhibitory concentration (IC50) turned out to be 8 µM.

As to `O=c1[nH]cnc2ccc(-c3ccccc3)cc12`, the IC50 turned out to be 11 µM.

Regarding `CC(=O)N1CCC(c2csc3nc[nH]c(=O)c23)C1` (stereo unspecified), the IC50 is above 200 µM.

Regarding `NC(=O)c1ccc(CNC(=O)c2csc3nc[nH]c(=O)c23)cc1`, the IC50 amounted to 7.1 µM.

For `Cn1cc(-c2csc3nc[nH]c(=O)c23)cn1`, the IC50 is 0.67 µM.

Take `O=c1[nH]cnc2sccc12`: the IC50 was 144 µM.

For `O=C(NCc1ccc(-c2ccccc2)cc1)c1csc2nc[nH]c(=O)c12`, the IC50 amounted to 64 µM.

A short description of a further experiment: Inhibition of Staphylococcus aureus TrmD using S-[methyl-3H] adenosyl-L-methionine as substrate assessed as leucine-tRNA methylation after 1 hr by scintillation proximity assay. A digest of the protocol:
as §1
`O=C(NCc1ccc(CO)cc1)c1csc2nc[nH]c(=O)c12`: the IC50 was found to be 38 µM.

For the compound `Oc1ncnc2scc(-c3ccccc3)c12`, the IC50 amounted to 11 µM.

As for `C[C@H](NC(=O)c1csc2nc[nH]c(=O)c12)c1ccccc1`, the IC50 was above 200 µM.

For the compound `C[C@@H](NC(=O)c1csc2nc[nH]c(=O)c12)c1ccccc1`, the IC50 is above 200 µM.

In the case of `NCC1CCC(CNC(=O)c2csc3nc[nH]c(=O)c23)CC1` (stereo unspecified), the IC50 is 12 µM.

Take `Cc1ccc(-c2csc3ncnc(O)c23)cc1`: the IC50 was determined as 62 µM.

With `CN(Cc1ccccc1)C(=O)c1csc2nc[nH]c(=O)c12`, the IC50 is above 200 µM.

As for `O=c1[nH]cnc2scc(C3CCCC3)c12`, the IC50 stood at 21 µM.

Regarding `O=c1[nH]cnc2scc(C3CCNC3)c12` (stereo unspecified), the IC50 was above 200 µM.

Take `O=C(NCc1cccnc1)c1csc2nc[nH]c(=O)c12`: the IC50 is 73 µM.

Turning to `O=C1CN(Cc2ccc(CNC(=O)c3csc4nc[nH]c(=O)c34)cc2)CCN1`, the IC50 was found to be 22 µM.

In the case of `O=c1[nH]cnc2[nH]nc(-c3ccccc3)c12`, the IC50 was 1.4 µM.

Regarding `CCCNCc1ccc(CNC(=O)c2csc3nc[nH]c(=O)c23)cc1`, the IC50 worked out at 6.6 µM.

As for `COCCNCc1ccc(CNC(=O)c2csc3nc[nH]c(=O)c23)cc1`, the half-inhibitory concentration (IC50) was found to be 12 µM.

Turning to `CN(C)Cc1ccc(CNC(=O)c2csc3nc[nH]c(=O)c23)cc1`, the IC50 turned out to be 27 µM.

For `O=C(NCc1ccc(CN2CCN(CCO)CC2)cc1)c1csc2nc[nH]c(=O)c12`, the IC50 is 14 µM.

Take `O=C(NCc1ccncc1)c1csc2nc[nH]c(=O)c12`: the IC50 was found to be 72 µM.

Regarding `O=C(NCc1ccccn1)c1csc2nc[nH]c(=O)c12`, the IC50 is above 200 µM.

As for `O=c1[nH]cnc2ccc(-c3ccccc3)cc12`, the IC50 is above 200 µM.

Regarding `CC(=O)N1CCC(c2csc3nc[nH]c(=O)c23)C1` (stereo unspecified), the IC50 was above 200 µM.

For the compound `NC(=O)c1ccc(CNC(=O)c2csc3nc[nH]c(=O)c23)cc1`, the IC50 was found to be 25 µM.

Take `Cn1cc(-c2csc3nc[nH]c(=O)c23)cn1`: the IC50 turned out to be 34 µM.

Turning to `O=c1[nH]cnc2sccc12`, the concentration for half-maximal inhibition (IC50) amounted to 1340 µM.

On to `O=C(NCc1ccc(-c2ccccc2)cc1)c1csc2nc[nH]c(=O)c12`, for which the IC50 was 105 µM.
